Rows were chosen to be rich in hits. Some 9.8% of all compounds tested hit in one or more screens of this group.
m-calpain inh: inhibitors of pig calpain II; purified calpain II, fluorogenic peptide substrate, 30 min; inhibition, % at 16 µM; actives 0.37% (n = 220,000); AID 1236;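 active means inhibition above about 50%, limit read from the data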
PMI act satM6P: PMI (human) activation, high substrate; activation factor at 20 µM; coupled PMI enzyme assay, resazurin fluorescence, 20 min; stronger effect = higher value; 1 = untreated enzyme, 0 = substrate-free blank; actives 0.34% (n = 190,000);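 active means activation factor of 2 or more at 20 µM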
Target sequence (P34949 whole entry, looked up): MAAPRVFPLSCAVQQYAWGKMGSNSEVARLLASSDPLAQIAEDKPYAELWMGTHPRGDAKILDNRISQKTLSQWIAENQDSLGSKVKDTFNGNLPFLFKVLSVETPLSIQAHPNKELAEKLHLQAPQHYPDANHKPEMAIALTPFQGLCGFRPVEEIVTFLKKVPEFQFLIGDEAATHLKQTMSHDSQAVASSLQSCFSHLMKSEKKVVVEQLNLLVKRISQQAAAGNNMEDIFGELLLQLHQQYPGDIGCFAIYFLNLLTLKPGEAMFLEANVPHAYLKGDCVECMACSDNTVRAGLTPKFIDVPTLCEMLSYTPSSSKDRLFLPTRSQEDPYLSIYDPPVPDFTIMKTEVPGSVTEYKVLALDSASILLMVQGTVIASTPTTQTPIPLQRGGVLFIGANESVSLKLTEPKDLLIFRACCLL
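Technique: Diaphorase-driven resazurin-to-resorufin fluorescence, excitation 544, emission 590 nm | Assay system: Human PMI in coupled enzyme assay | Times: Enzyme reaction with compound 20 min at room temperature | Medium: HEPES-buffered pH 7.4 with magnesium and detergent | Reagent: Mannose-6-phosphate 1.0 mM (near-saturating) plus 0.22 mM NADP+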
PMI activator: increases human mannose-6-phosphate isomerase activity. P34949. purified human PMI, coupled resazurin fluorescence, 20 min; stronger effect = higher value; 1 = vehicle control, 0 substrate-free wells. activation factor at 20 µM. actives 0.005% (n = 190,000). AID 1214;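 active means activation factor of 2 or more at 20 µM, relative to plate controls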
Lmaj promast: reduces viability of Leishmania major promastigotes; resazurin fluorescence viability; inhibition, % at 10 µM; actives 9% (n = 200,000); in the data active means inhibition above about 50%;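 further: promastigotes grown with compound for 44 hours at 28 °C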
WT yeast gro inh: growth inhibition of WT yeast, mitochondrial fusion screen. mitochondrial fusion phenotypic screen, WT strain. inhibition, % at 10 µM. actives 2.1% (n = 190,000); in the data active means inhibition above about 58%; tested in S. cerevisiae
Rad51 HR inh: Rad51 (human) homologous recombination inhibition. Q06609. hRad51 DNA strand exchange, fluorescence dequenching. inhibition, % at 10 µM. actives 0.085% (n = 200,000);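 active means inhibition above 40% at the single screening dose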
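Material: hRad51 filaments on single-stranded DNA; Reagent: Donor/quencher-labelled 47-bp dsDNA substrate; Compound: 10 µM final, single point; Schedule: 37 °C 15-min filament assembly, 30-min compound preincubation, 15-min exchange; Technique: FRET fluorescence, excitation 485 nm, emission 520 nm; Benchmarks: control wells and blank wells on each plate.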
Numbers stand for hits; . = inactive; / = no result shown.

SMILES | m-calpain inh | PMI act satM6P | PMI activator | Lmaj promast | WT yeast gro inh | Rad51 HR inh
Cc1cc(C)cc(N(C(=O)CNS(=O)(=O)c2ccccc2)C(C(=O)NCc2ccccc2)c2ccc(C)o2)c1 (stereo not drawn) | . | . | . | 54.9 | . | .
C=CCNC(=O)/C(C#N)=C/c1c(C)nn(-c2ccccc2)c1Cl | . | . | . | 99.2 | . | .
CC(=C1C(=O)c2ccccc2C1=O)N1CCN(C/C=C/c2ccccc2)CC1 | . | . | . | 83.3 | . | .
Cc1ccccc1CCN(C(=O)CN1C(=O)c2ccccc2S1(=O)=O)C(C(=O)NCC1CCCO1)c1ccncc1 (stereo not drawn) | . | . | . | 60 | . | .
Cc1cccc(C(C)(C)C)c1OCCOCCN1CCCC1 | . | . | . | . | . | .
COc1cccc(/C=N/NC(=O)c2[nH]c(C)c(C(=O)N/N=C/c3cccc(OC)c3O)c2C)c1O | . | . | . | 91 | . | .
CCN(CC)N=Nc1ccc(C(=O)O)cc1 | . | . | . | 69 | . | .
COC(=O)c1ccn(C(=O)c2ccc(Cl)cc2)n1 | . | . | . | . | 92.6 | /
Cc1ccc(C(=O)OC(C(=O)Nc2ccc(Cl)cc2C(F)(F)F)c2ccccc2)cc1 (stereo not drawn) | . | . | . | 69.0 | . | .
CCCNC(=O)Nc1ccsc1C(=O)OC | . | . | . | . | . | .
COc1ccc(S(=O)(=O)N(C(C)=O)c2ccc(OC(C)=O)c3ccccc23)cc1[N+](=O)[O-] | . | . | . | 100 | . | .
O=C(Nc1ccc2c(c1)OCO2)N1CCN(C/C=C/c2ccccc2)CC1 | . | . | . | 74.4 | . | .
COc1ccccc1C(=O)N/C(=C\c1ccc(Br)cc1)C(=O)NCC(=O)O | . | . | . | 56.8 | . | .
O=C(CN1CCCN(S(=O)(=O)c2ccc(Br)cc2)CC1)Nc1ccc2c(c1)OCO2 | . | . | . | 86 | . | .
CN(C)CCn1c(=N)n(CC(O)c2ccc(Cl)c(Cl)c2)c2ccccc21 (stereo not drawn) | . | . | . | 100 | . | .
COc1ccc(C(C(=O)NC2CCCCC2)N(C(=O)Cc2c[nH]c3ccccc23)c2ccccc2C)cc1OC (stereo not drawn) | . | . | . | 95 | . | .
COc1ccc(NC(=O)c2c(NC(=O)CCC(=O)O)sc(-c3ccccc3)c2C)cc1 | . | . | . | . | . | .
CNC(=O)C(=O)NCCCN1CCOCC1 | . | . | . | . | . | .
COC(=O)c1ccc(NC(=O)Cc2ccc(C)cc2)cc1 | . | . | . | 65 | . | .
O=C(Cn1ncc2c(=O)oc3ccccc3c21)N1CCc2ccccc2C1 | . | . | . | . | . | .
COc1cc2c(cc1OC)-c1nnc(-c3ccco3)n1C1(CCCC1)C2 | . | . | . | 58 | . | .
C/C(=N\NC(=O)c1cccc([N+](=O)[O-])c1)c1ccco1 | . | / | / | / | / | .
CCCCNC(=S)Nc1cc([N+](=O)[O-])ccc1C | . | . | . | 74.2 | . | .
O=C(Nc1cccc(F)c1)NC1CCN(Cc2ccccc2)CC1 | . | . | . | 56 | . | /
O/N=C(\c1ccc(Cl)cc1Cl)c1ncc(C(F)(F)F)cc1Cl | . | . | . | . | 85.1 | .
SMILES | m-calpain inh | PMI act satM6P | PMI activator | Lmaj promast | WT yeast gro inh | Rad51 HR inh
CNCC(=O)N1CCN(c2ncc(C(F)(F)F)cc2Cl)CC1 | . | . | . | 71.1 | . | .
O=C(Nc1nc2nccc(-c3ccccc3)n2n1)C(Cl)(Cl)Cl | . | . | . | 53 | . | .
Cc1ccc(-c2nnc(NC3CCCCC3)c3ccccc23)cc1S(=O)(=O)N1CCN(C)CC1 | . | . | . | 96 | . | /
COc1cc(NC(=S)N2CCCCC2C)cc(OC)c1OC (stereo not drawn) | . | . | . | . | . | .
Cc1cc(N/N=C/c2cccc(Br)c2)nc2ccccc12 | . | . | . | 61 | . | .
CC1=NOC(=O)/C1=C\c1ccc(-c2ccc(Cl)cc2Cl)o1 | . | . | . | 93 | 85 | /
COc1cc(N)ccc1NC(=O)c1cccs1 | . | . | . | 73 | . | .
COc1ccc(C(=O)C2CCCN(S(=O)(=O)C(C)C)C2)c(C)c1 (stereo not drawn) | . | . | . | . | . | .
COCCn1c(=NC(=O)CSC(C)=O)sc2cc(F)ccc21 | . | . | . | . | . | 83
COc1ccc(CNCCc2ccc(Cl)cc2)cc1OCc1ccccc1 | . | . | . | 96 | 82 | .
CNS(=O)(=O)c1ccc(C(C)(C)C)cc1 | . | . | . | . | . | .
O=C1[C@H]2[C@H](ON3CCCC[C@H]23)C(=O)N1c1ccc(Cl)cc1 | . | . | . | . | . | .
CN(C(=S)Nc1ccc(Oc2ccccc2)cc1)c1ccc(O)cc1 | . | . | . | . | . | /
Cc1cc2cc(CN(CC3CCCO3)C(=S)Nc3ccccc3)c(=O)[nH]c2cc1C (stereo not drawn) | . | . | . | 68 | . | .
Cc1cc(C)nc(N(C#N)Cc2cccc(Cl)c2)n1 | . | . | . | . | . | .
COc1ccc(-n2nc(C)c3sc(C)nc3c2=O)cc1 | . | / | / | / | / | .
CC1=NCCN1S(=O)(=O)c1cc([N+](=O)[O-])ccc1Cl | . | . | . | . | . | .
CCC1(c2ccccc2)NC(=S)N(c2ccc(C)c(C)c2)N1 (stereo not drawn) | . | . | . | . | 68.6 | .
Nc1c(S(=O)(=O)c2ccccc2)c2nc3ccccc3nc2n1/N=C/c1cccc(O)c1 | . | . | . | 91.1 | . | .
OC(CNCCC(c1ccccc1)c1ccccc1)COc1ccccc1 (stereo not drawn) | . | . | . | . | 74.2 | .
CCN=c1sc(C(=O)OC)cc(=O)n1CC | . | . | . | . | . | .
CC(=O)c1ccc(N2C(=O)C3C(C2=O)C(C(=O)c2ccc(Cl)cc2)N2CCCC32)cc1 (stereo not drawn) | . | 2 | . | . | . | .
Cc1nc2ccc(NC(=O)COc3ccccc3)cc2s1 | . | . | . | . | 73.9 | .
COc1ccc(-c2ccc(OC)cc2)cc1 | . | . | . | . | . | .
O=C(CN(Cc1ccccc1)S(=O)(=O)c1ccc2c(c1)OCCO2)N/N=C/c1cccc(Br)c1 | . | . | . | 80.2 | . | .
O=C(CC12CC3CC(CC(C3)C1)C2)NCC(c1ccc(F)cc1)N1CCOCC1 (stereo not drawn) | . | . | . | . | . | .
CCn1c(N2CCN(C(=S)Nc3ccc(OC)cc3)CC2)nc2ccccc21 | . | . | . | . | . | .
OCCNc1nc(Nc2ccccc2)nc2ccccc12 | . | . | . | 100 | . | .
O=C(C(Cc1ccc(Cl)cc1)NS(=O)(=O)c1ccccc1)N1CC[C@@]2(O)CCCC[C@H]2C1 (stereo partly drawn) | . | . | . | 51 | . | .

Screens: PubChem BioAssay, several laboratories
